Results as given in ChEMBL document CHEMBL5674889, “Enhanced JunD/RSK3 signalling due to loss of BRD4/FOXD3/miR-548d-3p axis determines BET inhibition resistance” (2020).
Activity calls are given as the source filed them. No cut-off for these calls is given here.

Key:
BT-549 [1] = test: Antiproliferative activity in human BT-549 cells assessed as cell growth in the presence of lapatinib at 1 uM by CellTiter-Glo luminescent cell viability assay; assay type: functional, cell-based
How it was run: (§1)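 BLBC cells seeded at 3000/well, adhered overnight, then exposed to JQ1 (1 μM) with or without an EGFR inhibitor (1 μM) for 48 h; control and RPS6KA2-shRNA clones tested. Viability by CellTiter-Glo luminescence, background-subtracted and normalized to DMSO-treated control; triplicates, mean ± SD, one-way ANOVA against JQ1 alone.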

BT-549 [2] = test: Antiproliferative activity in human BT-549 cells assessed as cell growth in the presence of osimertinib at 1 uM by CellTiter-Glo luminescent cell viability assay; assay type: functional, cell-based; how it was run: as §1
BT-549 [3] = test: Antiproliferative activity in human BT-549 cells assessed as cell growth in the presence of gefitinib at 1 uM by CellTiter-Glo luminescent cell viability assay; assay type: functional, cell-based; how it was run: as §1
MDA-MB-231 [4] = test: Antiproliferative activity in human MDA-MB-231 cells assessed as cell growth inhibition for 48 hrs in the presence of […] at 1 uM by CCK-8 assay; assay type: functional, cell-based
MDA-MB-231 [5] = test: Effect on human BRD4-knockdown MDA-MB-231 assessed as decreased luciferase activity at 1 uM for 6 hrs by Luciferase reporter assay; assay type: functional, cell-based
BT-549 [6] = test: Induction of apoptosis in human BT-549 cells in the presence of osimertinib at 1 uM by flow cytometry analysis; assay type: functional, cell-based
How it was run: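 Cells given JQ1 and/or osimertinib, then stained with Annexin V-FITC plus propidium iodide (10 min, room temperature, dark; 1 × 10^6 cells/ml in binding buffer after two PBS washes) and analysed by flow cytometry; one-way ANOVA.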

MDA-MB-231 [7] = test: Antiproliferative activity in human FOXD3-knockdown MDA-MB-231 cells co-silenced with shRNA of JUND assessed as cell growth at 1 uM by CCK-8 assay; assay type: functional, cell-based
MDA-MB-231 [8] = test: Effect on induction of RPS6KA2 transcription in human MDA-MB-231 cells assessed as enhanced luciferase activity at 1 uM for 6 hrs by Luciferase reporter assay; assay type: functional, cell-based
How it was run: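 Control or JunD-shRNA BLBC cells were transfected with the RPS6KA2 enhancer luciferase reporter (FuGene 6, 24 h) and then treated with DMSO or JQ1 1 μM for 6 h. Dual-luciferase read-out given as fold induction over vector control. Three experiments in triplicate.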

MDA-MB-231 [9] = test: Antiproliferative activity in human MDA-MB-231 cells assessed as cell growth in the presence of AZ5104 at 1 uM by CellTiter-Glo luminescent cell viability assay; assay type: functional, cell-based; how it was run: as §1
MDA-MB-231 [10] = test: Effect on JUND dependent RPS6KA2 transcription in human JUND-knockdown MDA-MB-231 cells assessed reduction in transcription level at 1 uM by ChIP-RT-PCR analysis; assay type: functional, cell-based
How it was run: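 ChIP-qPCR used ~1 × 10^6 cross-linked JUND-knockdown or control cells treated with DMSO or 1 μM for 6 h. Immunoprecipitated DNA was quantified by real-time PCR with primers specific to the RPS6KA2 enhancer. Non-specific primers downstream of the gene 3′ end served as control.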

MDA-MB-231 [11] = test: Induction of apoptosis in human MDA-MB-231 cells over expressing RSK3 assessed as late apoptotic cells at 1 uM by Annexin V-FITC flow cytometric analysis (reference value: 1.45%); assay type: functional
How it was run: (§2)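 Stable clones (vector, RSK3-overexpressing or RPS6KA2-knockdown) treated ± JQ1 1 μM. Cells washed twice in PBS, resuspended at 1 × 10^6 cells/ml in binding buffer, stained with Annexin V-FITC and propidium iodide for 10 min at room temperature in the dark, then read by flow cytometry. Three independent experiments; one-way ANOVA.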

MDA-MB-231 [12] = test: Induction of apoptosis in human MDA-MB-231 cells over expressing RSK3 assessed as early apoptotic cells at 1 uM by Annexin V-FITC flow cytometric analysis (reference value: 3.85%); assay type: functional; how it was run: as §2
MDA-MB-231 [13] = test: Effect on human MDA-MB-231 cells assessed as JunD protein expression in the presence of miR-548d-3p at 1 uM by Western blot analysis; assay type: functional, cell-based
BT-549 [14] = test: Antiproliferative activity in human BT-549 cells assessed as cell growth in the presence of EAI045 at 1 uM by CellTiter-Glo luminescent cell viability assay; assay type: functional, cell-based; how it was run: as §1
HEK-293T = test: Effect on human HEK293T cells transfected with FOXD3 assessed as decrease in luciferase activity at 1 uM for 6 hrs by Luciferase reporter assay; assay type: functional, cell-based
BT-549 [15] = test: Antiproliferative activity in human BT-549 cells assessed as cell growth inhibition for 48 hrs in the presence of […] at 1 uM by CCK-8 assay; assay type: functional, cell-based
MDA-MB-231 [16] = test: Effect on human RPS6KA2-knockdown MDA-MB-231 cells assessed as inhibition tumor sphere formation at 1 uM by Tumor sphere assay; assay type: functional, cell-based
MDA-MB-231 [17] = test: Effect on human MDA-MB-231 cells assessed as EGFR protein expression at 1 uM by Western blot analysis; assay type: functional, cell-based
MDA-MB-231 [18] = test: Antiproliferative activity in human JUND-knockdown MDA-MB-231 cells assessed as cell viability at 1 uM by CellTiter-Glo luminescent cell viability assay; assay type: functional, cell-based
How it was run: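 Stable JUND-knockdown (shRNA, puromycin 1.0 μg/ml selection) or JUND-overexpressing clones and vector controls, seeded 3000 cells/well and adhered overnight, then given DMSO or JQ1 (1 μM) for 48 h. Read-out CellTiter-Glo luminescence normalized to DMSO control; triplicates, mean ± SD, one-way ANOVA.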

BT-549 [19] = test: Antiproliferative activity in human BT-549 cells assessed as cell growth for 48 hrs in the presence of osimertinib at 1 uM by CCK-8 assay; assay type: functional, cell-based
How it was run: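 Cells seeded 3000/well, adhered overnight, treated with JQ1 (1 μM) with or without osimertinib (1 μM) for 48 h; growth by CCK-8 kit, normalized to DMSO-treated control; triplicates, mean ± SD, one-way ANOVA.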

BT-549 [20] = test: Effect of human RSK3-overexpressing BT-549 cells assessed as suppression of tumour sphere formation at 1 uM by Tumour sphere assay; assay type: functional, cell-based
BT-549 [21] = test: Effect on human RPS6KA2-knockdown BT-549 cells assessed as inhibition tumor sphere formation at 1 uM by Tumor sphere assay; assay type: functional, cell-based
BT-474 = test: Antiproliferative activity in human FOXD3-overexpressing BT-474 cells assessed as cell growth at 1 uM by CCK-8 assay; assay type: functional, cell-based
MDA-MB-231 [22] = test: Effect of human RSK3-overexpressing MDA-MB-231 cells assessed as suppression of tumour sphere formation at 1 uM by Tumour sphere assay; assay type: functional, cell-based
BT-549 [23] = test: Antiproliferative activity in human BT-549 cells assessed as cell growth in the presence of AZ5104 at 1 uM by CellTiter-Glo luminescent cell viability assay; assay type: functional, cell-based; how it was run: as §1
MDA-MB-231 [24] = test: Effect on human MDA-MB-231 cells assessed as miR-548d-5p expression at 1 uM by real-time PCR analysis; assay type: functional, cell-based
MDA-MB-231 [25] = test: Effect on human MDA-MB-231 cells assessed as RSK3 […] expression at 1 uM for 24 hrs by Western blot analysis; assay type: functional, cell-based

With `Cc1sc2c(c1C)C(c1ccc(Cl)cc1)=N[C@@H](CC(=O)OC(C)(C)C)c1nnc(C)n1-2` as the molecule, how does the Activity (BT-549 [1]) read?
Its Activity is “Active”.

What about the Activity (BT-549 [2]) of the same molecule?
The Activity was “Active”.

And the Activity (BT-549 [3])?
Its Activity is “Active”.

What about the Activity (MDA-MB-231 [4]) of the same molecule?
The Activity was “Active”.

And the Activity (MDA-MB-231 [5])?
Its Activity is “Active”.

What about the Activity (BT-549 [6]) of the same molecule?
Its Activity is “Active”.

What about the Activity (MDA-MB-231 [7]) of the same molecule?
Its Activity is “Active”.

What about the Activity (MDA-MB-231 [8]) of the same molecule?
The Activity was “Active”.

And the Activity (MDA-MB-231 [9])?
Its Activity is “Active”.

What about the Activity (MDA-MB-231 [10]) of the same molecule?
Its Activity is “Active”.

What about the Activity (MDA-MB-231 [11]) of the same molecule?
The Activity was 2.9%.

And the Activity (MDA-MB-231 [12])?
The Activity was 7.14%.

What about the Activity (MDA-MB-231 [13]) of the same molecule?
Its Activity is “Active”.

What about the Activity (BT-549 [14]) of the same molecule?
Its Activity is “Active”.

What about the Activity (HEK-293T) of the same molecule?
The Activity was “Active”.

And the Activity (BT-549 [15])?
The Activity was “Active”.

What about the Activity (MDA-MB-231 [16]) of the same molecule?
Its Activity is “Active”.

What about the Activity (MDA-MB-231 [17]) of the same molecule?
The Activity was “Active”.

And the Activity (MDA-MB-231 [18])?
The Activity was “Active”.

And the Activity (BT-549 [19])?
The Activity was “Active”.

What about the Activity (BT-549 [20]) of the same molecule?
Its Activity is “Active”.

And the Activity (BT-549 [21])?
The Activity was “Active”.

What about the Activity (BT-474) of the same molecule?
The Activity was “Active”.

And the Activity (MDA-MB-231 [22])?
The Activity was “Active”.

What about the Activity (BT-549 [23]) of the same molecule?
Its Activity is “Active”.

And the Activity (MDA-MB-231 [24])?
Its Activity is “Active”.

What about the Activity (MDA-MB-231 [25]) of the same molecule?
The Activity was “Active”.
